According to ChEMBL document CHEMBL4382192, “Discovery of a potent dual ALK and EGFR T790M inhibitor” (Eur J Med Chem, 2017):

Assays:
[1] = target: Serine/threonine-protein kinase WNK3 (Homo sapiens) (UniProt Q9BYP7); experiment: Binding affinity to wild-type human partial length WNK3 (M1 to D434 residues) expressed in mammalian expression system assessed as residual binding level at 1 uM by Kinomescan method relative to control
[2] = target: Cyclin-dependent kinase 7 (Homo sapiens) (UniProt P50613); experiment: Binding affinity to wild-type human full length CDK7 (M1 to L344 residues) expressed in mammalian expression system assessed as residual binding level at 1 uM by Kinomescan method relative to control
[3] = target: Serine/threonine-protein kinase RIO1 (Homo sapiens) (UniProt Q9BRS2); experiment: Binding affinity to wild-type human full length RIOK1 (M1 to K568 residues) expressed in bacterial expression system assessed as residual binding level at 1 uM by Kinomescan method relative to control
Summary of the method: (§1)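 Single-point kinome-wide KINOMEscan binding panel, test compound at 1 μM, run by the provider's standard protocol.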

[4] = target: Dual specificity mitogen-activated protein kinase kinase 5 (Homo sapiens) (UniProt Q13163); experiment: Binding affinity to wild-type human partial length MEK5 (L98 to P448 residues) expressed in mammalian expression system assessed as residual binding level at 1 uM by Kinomescan method relative to control
Dual specificity mitogen-activated protein kinase kinase 5 (Homo sapiens), sequence (Q13163 whole entry, the tested form may be a part): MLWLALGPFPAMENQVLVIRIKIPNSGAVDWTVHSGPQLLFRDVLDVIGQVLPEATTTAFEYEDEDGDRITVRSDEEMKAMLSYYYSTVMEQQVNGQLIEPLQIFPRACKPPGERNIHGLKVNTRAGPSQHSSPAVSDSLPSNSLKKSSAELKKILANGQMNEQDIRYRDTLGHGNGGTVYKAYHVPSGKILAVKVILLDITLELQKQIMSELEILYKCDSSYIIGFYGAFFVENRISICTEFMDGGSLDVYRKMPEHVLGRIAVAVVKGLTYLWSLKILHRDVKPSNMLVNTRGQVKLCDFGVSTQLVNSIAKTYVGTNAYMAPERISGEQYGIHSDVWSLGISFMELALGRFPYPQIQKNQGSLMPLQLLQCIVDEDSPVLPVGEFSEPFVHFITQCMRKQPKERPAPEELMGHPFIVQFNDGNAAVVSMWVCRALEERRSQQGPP

[5] = system: Mast/stem cell growth factor receptor Kit (Homo sapiens), P10721 [A829P]; experiment: Binding affinity to human partial length KIT A829P mutant (I571 to D952 residues) expressed in mammalian expression system assessed as residual binding level at 1 uM by Kinomescan method relative to control
Summary of the method: (§2)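 Kinome-wide selectivity panel run by the KINOMEscan method, with the test compound at a single concentration of 1 μM. Wild-type and mutant kinases were profiled in the same screen.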

[6] = target: Homeodomain-interacting protein kinase 3 (Homo sapiens) (UniProt Q9H422); experiment: Binding affinity to wild-type human partial length HIPK3 (M153 to N562 residues) expressed in mammalian expression system assessed as residual binding level at 1 uM by Kinomescan method relative to control
[7] = Drug uptake in mouse plasma at 2 mg/kg, iv after 2 hrs; assay type: ADME, organism-based
[8] = target: TGF-beta receptor type-1 (Homo sapiens) (UniProt P36897); experiment: Binding affinity to wild-type human partial length TGFBR1 (D179 to M503 residues) expressed in bacterial expression system assessed as residual binding level at 1 uM by Kinomescan method relative to control
[9] = target: Calcium-dependent protein kinase 1 (Plasmodium falciparum) (UniProt P62344); experiment: Binding affinity to wild-type Plasmodium falciparum full length CDPK1 (M1 to S524 residues) expressed in mammalian expression system assessed as residual binding level at 1 uM by Kinomescan method relative to control
[10] = system: Epidermal growth factor receptor (Homo sapiens), P00533 [UNDEFINED MUTATION]; experiment: Binding affinity to human partial length EGFR L747-T751del/Sins mutant expressed in bacterial expression system assessed as residual binding level at 1 uM by Kinomescan method relative to control; summary of the method: as §2
[11] = target: Serine/threonine-protein kinase Nek2 (Homo sapiens) (UniProt P51955); experiment: Binding affinity to wild-type human partial length NEK2 (M1 to K309 residues) expressed in bacterial expression system assessed as residual binding level at 1 uM by Kinomescan method relative to control
[12] = target: Proto-oncogene tyrosine-protein kinase receptor Ret (Homo sapiens) (UniProt P07949); experiment: Binding affinity to wild-type human partial length RET (E713 to D1014 residues) expressed in bacterial expression system assessed as residual binding level at 1 uM by Kinomescan method relative to control
Proto-oncogene tyrosine-protein kinase receptor Ret (Homo sapiens), sequence (P07949 whole entry, the tested form may be a part): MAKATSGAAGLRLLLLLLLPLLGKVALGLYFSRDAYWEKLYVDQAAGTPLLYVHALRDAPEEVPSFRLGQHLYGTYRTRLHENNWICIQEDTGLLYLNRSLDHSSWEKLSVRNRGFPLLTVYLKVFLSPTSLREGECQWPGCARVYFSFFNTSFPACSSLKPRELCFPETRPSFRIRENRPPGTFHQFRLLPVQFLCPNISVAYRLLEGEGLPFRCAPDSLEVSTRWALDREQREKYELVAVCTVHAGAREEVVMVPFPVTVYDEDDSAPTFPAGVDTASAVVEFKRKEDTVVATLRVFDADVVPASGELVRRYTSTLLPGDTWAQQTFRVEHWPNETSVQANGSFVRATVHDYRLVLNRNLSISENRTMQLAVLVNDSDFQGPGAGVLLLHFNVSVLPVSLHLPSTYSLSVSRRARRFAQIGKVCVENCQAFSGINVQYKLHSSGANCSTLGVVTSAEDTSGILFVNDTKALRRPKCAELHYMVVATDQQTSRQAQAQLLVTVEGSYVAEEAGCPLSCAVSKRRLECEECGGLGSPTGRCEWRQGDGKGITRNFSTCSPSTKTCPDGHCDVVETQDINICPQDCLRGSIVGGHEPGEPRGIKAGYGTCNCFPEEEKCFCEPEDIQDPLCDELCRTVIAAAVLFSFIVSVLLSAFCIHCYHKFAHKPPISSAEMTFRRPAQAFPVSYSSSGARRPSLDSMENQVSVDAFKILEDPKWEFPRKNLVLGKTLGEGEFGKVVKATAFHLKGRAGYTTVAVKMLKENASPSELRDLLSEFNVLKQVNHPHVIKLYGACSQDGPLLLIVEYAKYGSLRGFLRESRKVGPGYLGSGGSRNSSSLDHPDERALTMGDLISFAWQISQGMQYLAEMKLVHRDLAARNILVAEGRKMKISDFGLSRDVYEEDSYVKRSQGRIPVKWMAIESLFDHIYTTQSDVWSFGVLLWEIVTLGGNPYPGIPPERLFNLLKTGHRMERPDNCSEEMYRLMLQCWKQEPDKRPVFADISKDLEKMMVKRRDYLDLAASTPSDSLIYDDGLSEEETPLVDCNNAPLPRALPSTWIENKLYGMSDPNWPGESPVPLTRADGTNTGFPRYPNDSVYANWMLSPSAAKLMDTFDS

[13] = target: Serine/threonine-protein kinase 16 (Homo sapiens) (UniProt O75716); experiment: Binding affinity to wild-type human partial length STK16 (G11 to I305 residues) expressed in bacterial expression system assessed as residual binding level at 1 uM by Kinomescan method relative to control
Serine/threonine-protein kinase 16 (Homo sapiens), sequence (O75716 whole entry, the tested form may be a part): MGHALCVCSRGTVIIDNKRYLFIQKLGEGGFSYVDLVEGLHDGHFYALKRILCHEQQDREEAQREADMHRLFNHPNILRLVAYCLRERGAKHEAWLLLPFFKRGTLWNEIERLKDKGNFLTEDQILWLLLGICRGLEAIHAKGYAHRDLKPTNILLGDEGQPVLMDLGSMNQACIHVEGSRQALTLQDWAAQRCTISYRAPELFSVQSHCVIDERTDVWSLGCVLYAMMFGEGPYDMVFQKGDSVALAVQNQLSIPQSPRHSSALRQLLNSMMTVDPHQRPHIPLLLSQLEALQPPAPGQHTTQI

[14] = target: Myosin-IIIa (Homo sapiens) (UniProt Q8NEV4); experiment: Binding affinity to wild-type human partial length MYO3A (M1 to K338 residues) expressed in bacterial expression system assessed as residual binding level at 1 uM by Kinomescan method relative to control
[15] = target: Serine/threonine-protein kinase 32A (Homo sapiens) (UniProt Q8WU08); experiment: Binding affinity to wild-type human full length YANK1 (M1 to L396 residues) expressed in mammalian expression system assessed as residual binding level at 1 uM by Kinomescan method relative to control
Serine/threonine-protein kinase 32A (Homo sapiens), sequence (Q8WU08 whole entry, the tested form may be a part): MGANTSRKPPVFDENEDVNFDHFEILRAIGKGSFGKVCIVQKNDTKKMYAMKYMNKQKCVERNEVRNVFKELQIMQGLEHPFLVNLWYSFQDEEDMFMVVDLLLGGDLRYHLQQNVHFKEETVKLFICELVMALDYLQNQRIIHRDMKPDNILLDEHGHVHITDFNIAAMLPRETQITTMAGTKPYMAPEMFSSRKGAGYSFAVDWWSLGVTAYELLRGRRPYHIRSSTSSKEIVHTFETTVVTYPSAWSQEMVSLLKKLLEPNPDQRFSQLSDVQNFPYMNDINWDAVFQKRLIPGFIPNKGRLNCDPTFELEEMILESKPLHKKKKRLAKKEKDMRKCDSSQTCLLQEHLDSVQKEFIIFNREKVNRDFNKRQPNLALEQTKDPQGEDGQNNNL

[16] = target: Serine/threonine-protein kinase MARK2 (Homo sapiens) (UniProt Q7KZI7); experiment: Binding affinity to wild-type human partial length MARK2 (M1 to R450 residues) expressed in bacterial expression system assessed as residual binding level at 1 uM by Kinomescan method relative to control
[17] = system: Proto-oncogene tyrosine-protein kinase receptor Ret (Homo sapiens), P07949 [V804L]; experiment: Binding affinity to human partial length RET V804L mutant (E713 to D1014 residues) expressed in bacterial expression system assessed as residual binding level at 1 uM by Kinomescan method relative to control; summary of the method: as §2
[18] = target: ALK tyrosine kinase receptor (Homo sapiens, UniProt Q9UM73); experiment: Binding affinity to wild-type human partial length ALK (I1088 to E1409 residues) expressed in mammalian expression system assessed as residual binding level at 1 uM by Kinomescan method relative to control
[19] = target: Serine/threonine-protein kinase PLK1 (Homo sapiens) (UniProt P53350); experiment: Binding affinity to wild-type human partial length PLK1 (A33 to F325 residues) expressed in mammalian expression system assessed as residual binding level at 1 uM by Kinomescan method relative to control
Serine/threonine-protein kinase PLK1 (Homo sapiens), sequence (P53350 whole entry, the tested form may be a part): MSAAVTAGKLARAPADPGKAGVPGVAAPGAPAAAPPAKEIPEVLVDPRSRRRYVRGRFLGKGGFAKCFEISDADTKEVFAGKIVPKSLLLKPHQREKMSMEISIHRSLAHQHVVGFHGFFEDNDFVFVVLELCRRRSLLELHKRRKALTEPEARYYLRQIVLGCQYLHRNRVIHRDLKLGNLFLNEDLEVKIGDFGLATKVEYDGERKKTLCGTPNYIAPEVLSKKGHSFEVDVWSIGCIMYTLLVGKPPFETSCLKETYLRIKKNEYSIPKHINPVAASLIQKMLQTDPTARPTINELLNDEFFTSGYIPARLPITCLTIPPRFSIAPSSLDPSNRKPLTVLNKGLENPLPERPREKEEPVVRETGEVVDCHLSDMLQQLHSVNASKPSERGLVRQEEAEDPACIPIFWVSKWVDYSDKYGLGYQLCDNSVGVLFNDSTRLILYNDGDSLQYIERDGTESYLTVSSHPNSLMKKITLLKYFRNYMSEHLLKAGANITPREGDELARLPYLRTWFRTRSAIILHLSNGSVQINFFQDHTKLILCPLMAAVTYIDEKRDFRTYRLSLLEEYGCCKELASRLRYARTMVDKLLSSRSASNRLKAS

[20] = target: MAP kinase-activated protein kinase 2 (Homo sapiens) (UniProt P49137); experiment: Binding affinity to wild-type human partial length MAPKAPK2 (V48 to D345 residues) expressed in bacterial expression system assessed as residual binding level at 1 uM by Kinomescan method relative to control
MAP kinase-activated protein kinase 2 (Homo sapiens), sequence (P49137 whole entry, looked up, the tested form may be a part): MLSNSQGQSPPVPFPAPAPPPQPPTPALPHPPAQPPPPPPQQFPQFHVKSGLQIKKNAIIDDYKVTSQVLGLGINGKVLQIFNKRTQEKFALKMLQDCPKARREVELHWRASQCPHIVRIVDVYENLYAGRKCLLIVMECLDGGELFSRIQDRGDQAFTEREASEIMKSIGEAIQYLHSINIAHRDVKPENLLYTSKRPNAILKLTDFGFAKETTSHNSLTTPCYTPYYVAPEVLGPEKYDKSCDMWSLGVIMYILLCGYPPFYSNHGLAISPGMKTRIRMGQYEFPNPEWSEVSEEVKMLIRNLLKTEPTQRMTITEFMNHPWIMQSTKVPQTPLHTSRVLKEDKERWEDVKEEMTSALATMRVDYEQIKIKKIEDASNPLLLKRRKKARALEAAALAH

[21] = target: 5'-AMP-activated protein kinase catalytic subunit alpha-2 (Homo sapiens) (UniProt P54646); experiment: Binding affinity to wild-type human partial length AMPK alpha2 (M1 to E306 residues) expressed in bacterial expression system assessed as residual binding level at 1 uM by Kinomescan method relative to control
[22] = target: Serine/threonine-protein kinase TAO2 (Homo sapiens) (UniProt Q9UL54); experiment: Binding affinity to wild-type human partial length TAOK2 (M1 to A320 residues) expressed in mammalian expression system assessed as residual binding level at 1 uM by Kinomescan method relative to control
[23] = target: Serine/threonine-protein kinase 4 (Homo sapiens) (UniProt Q13043); experiment: Binding affinity to wild-type human full length MST1 (M1 to F487 residues) expressed in bacterial expression system assessed as residual binding level at 1 uM by Kinomescan method relative to control; summary of the method: as §1
[24] = system: Phosphatidylinositol 4,5-bisphosphate 3-kinase catalytic subunit alpha isoform (Homo sapiens), P42336 [H1047Y]; experiment: Binding affinity to human partial length PIK3CA H1047Y mutant (R108 to N1068 residues) expressed in mammalian expression system assessed as residual binding level at 1 uM by Kinomescan method relative to control

Serine/threonine-protein kinase WNK3 (Homo sapiens), sequence (Q9BYP7 whole entry, the tested form may be a part): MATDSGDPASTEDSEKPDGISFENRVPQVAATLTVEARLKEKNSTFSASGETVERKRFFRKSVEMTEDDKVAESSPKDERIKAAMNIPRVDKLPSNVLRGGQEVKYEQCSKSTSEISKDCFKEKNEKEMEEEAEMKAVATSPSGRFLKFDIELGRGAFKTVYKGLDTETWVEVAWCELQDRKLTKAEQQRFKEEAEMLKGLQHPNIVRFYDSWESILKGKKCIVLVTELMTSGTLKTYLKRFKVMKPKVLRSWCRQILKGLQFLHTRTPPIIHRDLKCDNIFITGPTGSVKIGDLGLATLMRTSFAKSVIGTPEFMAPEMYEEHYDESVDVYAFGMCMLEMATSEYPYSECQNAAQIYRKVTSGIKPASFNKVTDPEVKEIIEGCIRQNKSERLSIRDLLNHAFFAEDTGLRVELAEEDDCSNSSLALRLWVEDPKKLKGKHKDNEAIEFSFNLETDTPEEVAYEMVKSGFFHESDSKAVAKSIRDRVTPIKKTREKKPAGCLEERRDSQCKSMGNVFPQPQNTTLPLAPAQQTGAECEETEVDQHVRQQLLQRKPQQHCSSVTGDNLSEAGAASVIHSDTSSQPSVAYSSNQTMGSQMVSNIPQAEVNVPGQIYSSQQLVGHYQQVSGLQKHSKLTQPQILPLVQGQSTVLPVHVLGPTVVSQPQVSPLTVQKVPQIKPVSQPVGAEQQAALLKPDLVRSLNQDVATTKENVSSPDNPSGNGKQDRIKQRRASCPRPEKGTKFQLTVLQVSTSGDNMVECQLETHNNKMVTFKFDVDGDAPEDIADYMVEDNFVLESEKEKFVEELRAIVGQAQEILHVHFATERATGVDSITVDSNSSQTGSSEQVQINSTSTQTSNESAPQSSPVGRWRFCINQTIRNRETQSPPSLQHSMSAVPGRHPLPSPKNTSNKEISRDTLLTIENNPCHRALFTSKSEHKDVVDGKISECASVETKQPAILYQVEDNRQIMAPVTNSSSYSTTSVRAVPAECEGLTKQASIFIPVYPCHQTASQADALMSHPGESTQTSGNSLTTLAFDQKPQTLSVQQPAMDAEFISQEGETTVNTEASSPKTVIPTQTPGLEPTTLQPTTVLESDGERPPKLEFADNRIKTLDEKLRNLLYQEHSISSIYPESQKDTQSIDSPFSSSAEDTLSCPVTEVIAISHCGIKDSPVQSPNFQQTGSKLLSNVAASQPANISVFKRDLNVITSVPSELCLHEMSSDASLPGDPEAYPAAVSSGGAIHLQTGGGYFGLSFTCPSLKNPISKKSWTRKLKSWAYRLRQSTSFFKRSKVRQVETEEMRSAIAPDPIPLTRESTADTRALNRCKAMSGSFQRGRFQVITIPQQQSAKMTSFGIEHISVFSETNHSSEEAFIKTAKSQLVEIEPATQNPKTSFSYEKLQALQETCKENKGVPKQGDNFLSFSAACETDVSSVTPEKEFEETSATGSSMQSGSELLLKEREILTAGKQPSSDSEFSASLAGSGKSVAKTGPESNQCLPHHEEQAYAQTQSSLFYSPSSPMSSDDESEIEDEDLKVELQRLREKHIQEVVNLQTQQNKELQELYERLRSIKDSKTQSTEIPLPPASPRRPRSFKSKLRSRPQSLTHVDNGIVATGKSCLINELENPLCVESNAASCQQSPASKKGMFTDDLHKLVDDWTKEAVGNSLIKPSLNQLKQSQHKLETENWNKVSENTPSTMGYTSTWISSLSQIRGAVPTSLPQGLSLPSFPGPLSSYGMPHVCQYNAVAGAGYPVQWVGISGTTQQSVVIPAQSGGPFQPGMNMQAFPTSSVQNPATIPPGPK

## C=CC(=O)Nc1cc(Nc2ncc(Cl)c(Nc3ccccc3S(=O)(=O)C(C)C)n2)c(OC)cc1N(C)CCN(C)C
[1]
  Activity: 100%
[2]
  Activity: 21%
[3]
  Activity: 92%
[4]
  Activity: 28%
[5]
  Activity: 45%
[6]
  Activity: 87%
[7]
  concentration at 2 h: 100 nM
[8]
  Activity: 18%
[9]
  Activity: 93%
[10]
  Activity: 0.45%
[11]
  Activity: 83%
[12]
  Activity: 13%
[13]
  Activity: 64%
[14]
  Activity: 31%
[15]
  Activity: 2.3%
[16]
  Activity: 57%
[17]
  Activity: 14%
[18]
  Activity: 0%
[19]
  Activity: 83%
[20]
  Activity: 100%
[21]
  Activity: 23%
[22]
  Activity: 52%
[23]
  Activity: 86%
[24]
  Activity: 100%
